Measured values gathered from unrelated publications.
Target: Tyrosine-protein kinase FRK (FRK, Homo sapiens, UniProt P42685)

The activity vs control of `Cc1ccc(C(=O)NCc2ccsc2)cc1C#Cc1cn(C(C)C)c2ncnc(N)c12` is reported as 2% (enzyme activity, inhibitor; 1 µM).
`COc1cc2ncnc(Nc3ccc(Oc4ccccc4)cc3C)c2cc1OC` gave an inhibition of 63% (enzyme activity, inhibitor; 1 µM).
For `Cc1sc(C(=O)NC2COC2)cc1-n1cc(NC(=O)Nc2c(F)cccc2Cl)cn1`, the remaining activity was 87.3% (enzyme activity, inhibitor; 10 µM).
The remaining activity of `Cc1cnc(NC2CCOCC2)nc1-n1cnc(C(=O)NC(CN)c2cc(F)cc(Cl)c2)c1` (stereo not shown) is reported as 98% (enzyme activity, inhibitor, radiometric; 1 µM).
`CC(=O)Nc1c(C(C)=O)c(=O)n(C)c2nc(-c3ccc(Cl)cc3Cl)c(-c3ccc(Cl)cc3)cc12` has a remaining binding of 100% (cell-free assay, competition with immobilised ligand; 1 µM).
`O=c1cc(-c2cccc3c2Sc2ccccc2S3)oc(N2CCOCC2)c1` has a remaining activity of 99.5% (enzyme activity, inhibitor; 0.5 µM).
`CC(C)(C)c1nc(-c2cccc(NS(=O)(=O)c3c(F)cccc3F)c2F)c(-c2ccnc(N)n2)s1` has a remaining activity of 111% (enzyme activity, inhibitor, radiometric; 1 µM).
The remaining binding of `CCOCCn1cc(C(=O)Nc2ccc(-n3nc(-c4cccnc4)cc3C(F)(F)F)cn2)ccc1=O` is reported as 100% (cell-free assay, competition with immobilised ligand; 1 µM).
`Cc1ccc(C(=O)Nc2ccc(CN3CCN(C)CC3)c(C(F)(F)F)c2)cc1C#Cc1cnc2cccnn12` has a remaining activity of 16% (enzyme activity, inhibitor; 23.5 nM).
The remaining activity of `COc1cc(Cl)c(C(=O)N[C@@H](CN[C@H]2CC[C@@H](N)CC2)Cc2ccc(C#N)cc2)cc1-c1ccc(CN[C@H](C)c2ccc(C)cc2)o1` is reported as 99% (enzyme activity, inhibitor; 1 µM).
`C[C@H](NC(=O)c1cnc2n1[C@](C)(Cc1ccc(C#N)cc1)C(=O)N2c1cc(Cl)c(F)c(Cl)c1)C(=O)NC1(c2ccccn2)CC1` gave a remaining binding of 68% (cell-free assay, competition with immobilised ligand; 1 µM).
`Cc1ccc(Nc2nccc(N(C)c3ccc4c(C)n(C)nc4c3)n2)cc1S(N)(=O)=O` has a remaining signal of 58.1% (cell-free assay; 0.5 µM).
`Cc1nc(N2CC[C@@H](O)C2)ncc1-c1cc(C(F)(F)F)cc2[nH]ncc12` gave a remaining binding of 98% (cell-free assay, competition with immobilised ligand; 1 µM).
The remaining signal of `COc1cc2c(Nc3ccc(Br)cc3F)ncnc2cc1OCC1CCN(C)CC1` is reported as 79.5% (cell-free assay; 0.5 µM).
For `COc1cc2nccc(Oc3ccc(NC(=O)c4c5n(n(-c6ccc(F)cc6)c4=O)CCCC5)cc3)c2cc1OC`, the inhibition was 86% (enzyme activity, inhibitor; 0.1 µM).
`CC1=C(C#N)[C@@H](c2ccc3[nH]nc(C)c3c2)C(C#N)=C(c2ccc(Cl)cc2)N1` gave a remaining binding of 100% (cell-free assay, competition with immobilised ligand; 1 µM).
The inhibition of `CNC(=O)c1cc2c(Oc3ccc(NC(=O)C4(C(=O)Nc5ccc(F)cc5)CC4)cc3)ccnc2cc1OC` is reported as 99% (enzyme activity, inhibitor, radiometric; 1 µM).
`CCN(CC)CCNC(=O)c1c(C)[nH]c(/C=C2\C(=O)Nc3ccc(F)cc32)c1C` has an inhibition of 93% (enzyme activity, inhibitor; 10 µM).
With `Nc1ncnc2occ(-c3ccc(NC(=O)Nc4cc(C(F)(F)F)ccc4F)cc3)c12` the remaining signal was 0.15% (cell-free assay, inhibitor; 20 µM).
The activity vs control of `c1nc2c(Nc3ccc4c(c3)OCCO4)nc(Nc3ccc4c(c3)OCCO4)nc2[nH]1` is reported as 22% (enzyme activity, inhibitor; 10 µM).
For `O=c1c2ccccc2[nH]c(=S)n1CCN1CCC(=C(c2ccc(F)cc2)c2ccc(F)cc2)CC1`, the remaining activity was 100% (enzyme activity, inhibitor; 0.5 µM).
`C[C@@]1(Cc2ccc(C#N)cc2)C(=O)N(c2cc(Cl)cc(Cl)c2)c2ncc(C(=O)NC3(c4nc(C5CCC5)no4)CC3)n21` gave a remaining binding of 81% (cell-free assay, competition with immobilised ligand; 1 µM).
